SIRT5 block – blocks human SIRT5 desuccinylation of peptide; Purified SirT5, succinyl-peptide AMC, trypsin-coupled fluorescence; hit rate 1.1% among 330,000; inhibition, % at 15 µM; Q9NXA8; AID 652115; in the data active = inhibition above about 15%
FGF22 binding – binders of recombinant human FGF22 by thermal shift. SYPRO orange fluorescence; percent of sucrose octasulfate shift, DMSO zero. activity (Tm shift, normalised), % at 9.99 µM. hit rate 1.5% among 340,000. AID 651658;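 active = mean Tm shift, scaled 0 neutral to 100 positive control, at about 1.3% or above, every replicate too, limit read from the data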
PGC1a acetyl inh – lowers PGC1a acetylation signal in U2OS cells | inhibition, % at 15.6 µM | hit rate 0.17% among 350,000 | AlphaScreen anti-acetyl-lysine; with virally co-expressed GCN5 acetyltransferase;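 active = every replicate shows inhibition of at least 40%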
ERAP1 HTS inh – inhibitors of human ERAP1 aminopeptidase; Q9NZ08; recombinant ERAP1, Leu-AMC fluorescence, 60 min; inhibition, % at 10.7 µM; hit rate 0.15% among 340,000;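 active = mean replicate inhibition of at least 30%, or all replicates individually reaching that 30% level; inactive = mean below 30% and not every replicate reaching it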
Target sequence (Q9NZ08 whole entry, looked up): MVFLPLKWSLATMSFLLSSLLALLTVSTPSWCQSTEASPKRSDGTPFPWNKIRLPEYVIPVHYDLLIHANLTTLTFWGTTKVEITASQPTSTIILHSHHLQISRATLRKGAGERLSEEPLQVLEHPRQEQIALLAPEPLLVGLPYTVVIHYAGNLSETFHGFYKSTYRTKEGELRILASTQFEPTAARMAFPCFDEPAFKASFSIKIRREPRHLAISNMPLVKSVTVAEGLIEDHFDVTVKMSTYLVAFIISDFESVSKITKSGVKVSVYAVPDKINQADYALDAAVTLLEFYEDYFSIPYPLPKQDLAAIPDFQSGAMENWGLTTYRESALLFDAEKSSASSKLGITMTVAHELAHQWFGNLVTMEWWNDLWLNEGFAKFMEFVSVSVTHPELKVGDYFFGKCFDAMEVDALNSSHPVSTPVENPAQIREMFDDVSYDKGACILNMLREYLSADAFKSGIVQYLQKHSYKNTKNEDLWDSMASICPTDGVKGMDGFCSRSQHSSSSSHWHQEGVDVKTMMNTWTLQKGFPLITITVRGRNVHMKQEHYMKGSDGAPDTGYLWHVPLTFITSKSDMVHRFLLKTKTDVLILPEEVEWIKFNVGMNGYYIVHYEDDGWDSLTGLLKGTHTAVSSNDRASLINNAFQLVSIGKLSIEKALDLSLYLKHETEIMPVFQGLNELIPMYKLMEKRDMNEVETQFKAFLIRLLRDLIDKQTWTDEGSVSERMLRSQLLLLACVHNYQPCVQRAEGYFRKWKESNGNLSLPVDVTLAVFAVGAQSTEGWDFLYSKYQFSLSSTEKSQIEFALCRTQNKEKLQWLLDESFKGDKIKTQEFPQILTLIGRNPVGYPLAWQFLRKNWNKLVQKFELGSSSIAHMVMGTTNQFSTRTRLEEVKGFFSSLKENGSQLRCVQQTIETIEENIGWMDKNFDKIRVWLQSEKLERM
FN deposition inh – fibronectin deposition inhibition | AH1F fibroblasts, Alexa488-fibronectin deposition fluorescence, overnight | inhibition, % at 12.6 µM | hit rate 0.086% among 350,000 | AID 743247;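 active = mean inhibition across replicates of 30% or more, regardless of how many single replicates reach that level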
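Measured by – fluorescence 485/525 nm · System – AH1F fibroblast monolayer, labelled fibronectin deposition · Amount – 10000 cells per well · Buffer or medium – serum-reduced DMEM (2% serum) · Doses – single dose, pinned · Also added – fluorescent fibronectin at 24 nM final · Schedule – 1 h cell attachment, overnight exposure to compound and label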
Numbers stand for hits; n = inactive; x = not tested or not shown. An excerpt weighted towards active compounds, which were near 2.2% of everything screened.

SMILES	SIRT5 block	FGF22 binding	PGC1a acetyl inh	ERAP1 HTS inh	FN deposition inh
COc1cccc(S(=O)(=O)N[C@@H]2CC[C@H](CC(=O)NCc3ccccc3)O[C@@H]2CO)c1	n	n	n	n	x
O=C(CSc1ccc2nnc(-c3ccccn3)n2n1)N1CCOCC1	x	43.8	n	x	n
O=C(N=C1SC2CS(=O)(=O)CC2N1c1ccc(F)cc1F)C1CC1 (stereo not given)	17	n	n	n	n
Cn1nnc2cc(C(=O)Nc3ccccc3)ccc21	n	n	n	n	n
CC(=O)c1cccc(N(C(=O)c2ccco2)C(C(=O)NC2CCCC2)c2ccc(N3CCOCC3)cc2)c1 (stereo not given)	n	43	n	n	n
C[C@@H]1CN([C@@H](C)CO)S(=O)(=O)c2ccc(-c3cccc(C#N)c3)cc2O[C@@H]1CN(C)CC1CC1	n	n	n	n	x
Cc1cccc(C)c1N1C(=O)CC(Sc2ccccc2N)C1=O (stereo not given)	x	44	x	n	n
CNC[C@@H]1OCCCC[C@@H](C)Oc2ccc(NC(=O)Cc3ccccc3)cc2C(=O)N([C@H](C)CO)C[C@@H]1C	n	n	n	n	x
Cc1ccc(-c2cc3ccccc3nc2N2CCOCC2)cc1	n	n	n	n	n
CCOn1c(=O)c(-c2cccc([N+](=O)[O-])c2)[n+]([O-])c2ccccc21	n	44	x	n	n
C[C@H]1CCC/C=C/[C@@H]2C[C@H](O)C[C@H]2[C@H](O)[C@H](S(=O)c2ccc(O)cc2)CC(=O)O1 (stereo not given in full)	n	n	66	67	n
CS(=O)(=O)N1CCN(c2ccc(NC(=S)NC(=O)c3ccc4c(c3)OCO4)cc2)CC1	n	43.5	n	n	n
CCCNC(=O)C[C@H]1CC[C@@H]2[C@H](COc3ccc(NC(=O)c4cccs4)cc3C(=O)N2C)O1	n	n	n	x	n
CC(C)CCNC(=O)C(=O)NC1CCCC1	n	44.1	n	n	n
COc1ccccc1/C=C(/C(=O)OCC(=O)NCc1ccccc1)c1ccccc1	x	x	91.9	x	n
CN(C(=O)CSc1nc2ccccc2o1)C1CCS(=O)(=O)C1 (stereo not given)	16.4	n	x	n	n
CN(Cc1ccccn1)C(=O)C1CCC(=O)N(Cc2cccc(F)c2)C1 (stereo not given)	n	n	n	n	n
C[C@@H]1CN([C@@H](C)CO)C(=O)c2c(c3ccccc3n2C)-c2ccccc2CO[C@H]1CN(C)Cc1cccc(C(=O)Nc2ccccc2N)c1	17	n	n	n	n
C[C@@H]1CN([C@H](C)CO)S(=O)(=O)c2ccc(C#Cc3ccccc3)cc2O[C@H]1CN(C)C(=O)C1CC1	16	n	n	n	n
Cc1noc(C)c1S(=O)(=O)Nc1ccc2c(c1)CC(=O)N([C@@H](C)CO)C[C@@H](C)[C@H](CN(C)Cc1ccc3c(c1)OCO3)O2	n	n	n	n	x
COc1ccc(C2C(CC(=O)O)=C(Nc3ccccc3)C(=O)N2c2ccccc2)cc1 (stereo not given)	n	n	x	n	n
Cc1nonc1CC(=O)N1CCCC(C(=O)c2cccc(C(F)(F)F)c2)C1 (stereo not given)	n	46	n	n	n
Cc1nnsc1C(=O)N1CCCC(Nc2ccc(F)c(F)c2)C1 (stereo not given)	n	57	n	n	n
CCCCc1c(-c2ccccc2F)ncn1CCc1ccccc1OC	27.9	n	x	n	n
Cn1cc(Cl)c(C(=O)NC(=S)Nc2sc3c(c2C#N)CCCCC3)n1	n	52	x	n	n
SMILES	SIRT5 block	FGF22 binding	PGC1a acetyl inh	ERAP1 HTS inh	FN deposition inh
O=C(CCC1CCCN(Cc2cccc3c2OCO3)C1)NCc1ccc(F)c(F)c1 (stereo not given)	38	n	n	n	n
C[C@H]1CN([C@@H](C)CO)C(=O)Cc2cc(NC(=O)c3ccncc3)ccc2O[C@H]1CN(C)C(=O)Nc1ccc2c(c1)OCO2	n	n	n	n	x
O=S(=O)(c1ccc(F)cc1)N1CCCCN2[C@H](CO)[C@@H](c3ccc(C#CC4CCCC4)cc3)[C@@H]2C1	18	n	n	n	x
CC1CN(C(=O)Nc2ccc(Br)cc2Cl)CC(C)O1 (stereo not given)	67	n	x	n	x
C/C=C/c1ccc([C@@H]2[C@@H](CO)N3CCCCN(S(=O)(=O)c4cccc(C)c4)C[C@@H]23)cc1	n	n	n	n	x
Cc1ccccc1-c1ccccc1[C@H]1[C@@H](C#N)N(C(=O)c2ccccc2)[C@@H]1CO	26.2	n	n	n	x
COc1ccc(NC(=S)Nc2cc(C(F)(F)F)ccc2F)cc1	n	44.1	x	n	n
COc1ccccc1-c1ccc2n(c1=O)C[C@@H]1[C@@H](CO)[C@H](C(=O)N(C)C)[C@H]2N1C(=O)c1cccnc1	n	n	n	n	x
CS(=O)(=O)Nc1ccc(C2=NN(C(=O)c3ccccc3)C(c3cccs3)C2)cc1 (stereo not given)	n	n	n	n	n
O=C(Nc1ccsc1C(=O)O)c1cccc(Oc2ccccc2)c1	n	n	x	n	n
O=C(C[C@H]1C[C@H]2c3cc(NC(=O)C4CCOCC4)ccc3O[C@H]2[C@@H](CO)O1)NCc1ccncc1	n	n	n	n	n
O=C(NCC1CC1)[C@H]1[C@H](CO)[C@H]2Cn3c(ccc(-c4cccc(F)c4)c3=O)[C@H]2N1CC1CC1	n	x	x	n	x
Cc1ccc(S(=O)(=O)Nc2ccc3c(c2)C(=O)N([C@@H](C)CO)C[C@H](C)[C@H](CN(C)Cc2ccc(C(F)(F)F)cc2)OCCCC[C@@H](C)O3)cc1	18	n	n	n	n
CN(C)C(=O)[C@H]1[C@H](CO)[C@H]2Cn3c(ccc(-c4ccccc4)c3=O)[C@@H]1N2CCc1ccccc1	n	n	x	n	x
COc1ccc(CNC(=O)C[C@@H]2CC[C@H]3[C@H](COc4ccc(NC(=O)C(C)C)cc4C(=O)N3C)O2)cc1	n	n	n	n	n
CCOC(=O)C[n+]1ccc2c([nH]c3ccccc32)c1C	n	n	n	51.2	n
O=C(Nc1ccccc1)O[C@@H]1C[C@H]2CCCC(=O)N3CC[C@@H](C1)[C@@H]23	n	n	n	n	n
O=C(CNc1ccc2ccccc2c1)N/N=C/c1ccc([N+](=O)[O-])o1	n	43	n	n	n
C[C@@H]1CCCCO[C@H](CN(C)C(=O)Nc2ccccc2)[C@@H](C)CN([C@@H](C)CO)C(=O)c2cc(NS(C)(=O)=O)ccc2O1	n	n	n	n	n
Cc1ccc(NC(=S)NCc2ccco2)c(C)c1	80	n	x	x	n
CCC(=O)N(C)C[C@@H]1Oc2cc(-c3cncnc3)ccc2S(=O)(=O)N([C@@H](C)CO)C[C@@H]1C	n	n	n	n	n
CC(=O)OCC(=O)C1CCC2C3CC=C4CC(O)CCC4(C)C3CCC12C (stereo not given)	n	n	n	n	n
COc1ccc(S(=O)(=O)N2C[C@@H](O)COC[C@@H]3O[C@@H](CC(=O)NCc4ccc(Cl)c(Cl)c4)CC[C@H]32)cc1	15.3	n	n	n	n
COc1ccc(S(=O)(=O)N(C)[C@H]2C[C@H]3c4cc(Oc5ccccc5C)ccc4CCN3C(=O)[C@H]2[C@H](C)O)cc1	17	n	n	x	n
COc1ccc(Cl)cc1NC(=O)CN(C)CC(=O)Nc1ccc(Br)cc1	n	n	n	n	n
C[C@@H]1CN([C@@H](C)CO)C(=O)c2cc(NC(=O)C3CCCCC3)ccc2O[C@@H](C)CCCCO[C@@H]1CN(C)C(=O)Nc1ccc(F)cc1	n	n	n	n	x
CC1=C(C#N)C(=O)NC(=O)/C1=C\c1ccc(-c2cc(C)c(C)cc2[N+](=O)[O-])o1	17	1.6	n	n	x
COc1ccc(NC(=S)NNC(=S)Nc2cccc(C(F)(F)F)c2)cc1	n	n	n	x	n
C[C@@H]1CN([C@H](C)CO)C(=O)c2cc(NS(=O)(=O)c3ccccc3)ccc2O[C@@H]1CN(C)Cc1ccc(-c2ccccc2)cc1	15	n	n	n	x

From PubChem
